Experiments:
[1] = test system: human plasma prothrombin time; test: Human plasma prothrombin time; assay type: biochemical; conditions: concentration that doubled the prothrombin time in human plasma; Thromborel S
How it was run: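 KM-2 control plasma mixed with test compound solution and incubated 1 min at 37°C. Clotting triggered with thromboplastin (ISI=1) and time read on a coagulometer. The concentration doubling PT was estimated by regression from dose-response curves.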

[2] = biological target: human FXa (Homo sapiens, UniProt P00742); test: Factor Xa inhibition, chromogenic substrate assay; assay type: biochemical
human FXa, sequence (P00742 235-488 limits assumed): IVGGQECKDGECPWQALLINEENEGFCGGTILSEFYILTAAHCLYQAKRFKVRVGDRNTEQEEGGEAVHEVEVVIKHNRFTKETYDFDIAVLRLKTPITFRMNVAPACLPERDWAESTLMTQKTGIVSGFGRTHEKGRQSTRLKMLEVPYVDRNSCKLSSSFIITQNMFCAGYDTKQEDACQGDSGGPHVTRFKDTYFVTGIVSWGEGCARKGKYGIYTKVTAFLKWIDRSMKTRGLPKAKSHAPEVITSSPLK
human FXa, sequence (P00742 41-179 partner limits assumed): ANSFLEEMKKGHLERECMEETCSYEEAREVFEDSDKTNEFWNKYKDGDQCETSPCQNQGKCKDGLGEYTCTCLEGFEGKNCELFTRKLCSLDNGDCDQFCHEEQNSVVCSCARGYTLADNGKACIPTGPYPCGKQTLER
How it was run: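 Human FXa (0.0625 U/mL) and test compound in aqueous 5% (v/v) DMSO mixed in Tris-BSA buffer (0.2 M NaCl, 0.1 M Tris, 0.2% BSA, pH 7.4). Chromogenic substrate added to start the reaction, then 10 s stirring. OD at 405 nm followed over time against a DMSO-only reference. Inhibition = 1 − OD(inhibitor)/OD(reference). IC50 derived from the concentration dependence.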

SMILES	IC50 [2] [nM]	PTx2 [1] [µM]
CNC(=O)N(C)c1ccc(C(=O)Nc2ccc(C)cc2C(=O)Nc2ccc(Cl)cn2)cc1 [Compound 117, N-(5-chloropyridin-2-yl)-5-methyl-2-[(4-{methyl[(methylamino)carbonyl]amino}benzoyl)amino]benzamide]	0.15 ± 0.03	2.0 ± 0.4
CC(=N)N(C)c1ccc(C(=O)Nc2ccc(C)cc2C(=O)Nc2ccc(Cl)cn2)c(F)c1 [Compound 302, N-(2-{[(5-chloropyridin-2-yl)amino]carbon-yl}-4-methylphenyl)-4-[ethanimidoyl(methyl)amino]-2-fluorobenzamide]	0.8 ± 0.2	0.09 ± 0.02
CC(=N)N(C)c1ccc(C(=O)Nc2ccc(Cl)cc2C(=O)Nc2ccc(Cl)cn2)c(F)c1 [Compound 303, N-(4-chloro-2-{[(5-chloropyridin-2-yl)amino]carbonyl}phenyl)-4-[ethanimidoyl (methyl)amino]-2-fluorobenzamide]	1 ± 0.2	0.09 ± 0.02
CC(=N)N(C)c1ccc(C(=O)Nc2ccc(C)cc2C(=O)Nc2ccc(Cl)cc2)cc1 [Compound 304, N-(4-chlorophenyl)-2-({4-[ethanimidoyl (methyl)amino]benzoyl}amino)-5-methylbenzamide]	1 ± 0.2	>30
COc1cc(N(C)C(C)=N)ccc1C(=O)Nc1ccc(C)cc1C(=O)Nc1ccc(Cl)cn1 [Compound 307, N-(2-{[(5-chloropyridin-2-yl)amino]carbonyl}-4-methylphenyl)-4-[ethanimidoyl(methyl)amino]-2-methoxybenzamide]	1 ± 0.2	2.0 ± 0.4
CC(=N)N(C)c1ccc(C(=O)Nc2ccccc2C(=O)Nc2ccc(Cl)cn2)cc1 [Compound 310, N-(5-chloropyridin-2-yl)-2-({4-[ethanimidoyl (methyl)amino]benzoyl}amino)benzamide]	2 ± 0.2	0.50 ± 0.12

Now from value to compound, other results behind:

IC50 [2] [nM]	SMILES	PTx2 [1] [µM]
2 ± 0.3	CNC(=O)N(C)c1ccc(C(=O)Nc2ccc(C)cc2C(=O)Nc2ccc(Cl)cc2)cc1 [Compound 311, N-(4-chlorophenyl)-5-methyl-2-[(4-{methyl [(methylamino)carbonyl]amino}benzoyl)amino]benzamide]	>30
0.15 ± 0.03	CNC(=O)N(C)c1ccc(C(=O)Nc2ccc(C)cc2C(=O)Nc2ccc(C)cc2)cc1 [Compound 312, 5-methyl-2-[(4-{methyl[(methylamino)carbonyl]amino}benzoyl)amino]-N-(4-methyl-phenyl)benzamide]	3.0 ± 0.6
0.25 ± 0.05	CNC(=O)N(C)c1ccc(C(=O)Nc2ccccc2C(=O)Nc2ccc(Cl)cn2)cc1 [Compound 317, N-(5-chloropyridin-2-yl)-2-[(4-{methyl[ (methylamino)carbonyl]amino}benzoyl)amino]benzamide]	3.0 ± 0.6

Reference: article PMC6142410 (Current Drug Discovery Technologies, 2018)
